Experimental data: ChEMBL document CHEMBL5724801, “EUbOPEN Chemogenomics Library - Multiplex” (2024)
“And” between values parts separate entries of the source, which are not always exact repeats. Equal values may be shown once.

Legend:
Type in all cases: toxicity, cell-based
U2OS = assay: Multiplex assay against U2OS; settings: human
Method in brief: (§1)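 Four dyes were applied at seeding to live cells: Hoechst33342, BioTracker Green Microtubule Cytoskeleton Dye, MitoTracker Red and Annexin V Alexa Fluor 680. Imaging after compound addition used a CQ1 microscope at 37°C and 5% CO2. CellPathfinder machine-learning gating then sorted cells into Hoechst high-intensity objects or normal cells, normal cells into healthy, pyknosed or fragmented nuclei, and pyknosed cells into mitotic or apoptotic, with tubulin, mitochondrial-mass and membrane-permeability phenotypes given as per cents of healthy-nucleus cells.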

Fibroblast = assay: Multiplex assay against human fibroblast; method in brief: as §1
HEK-293T = assay: Multiplex assay against HEK293T; settings: human; method in brief: as §1
[1] = 12 h, 1 µM, compound concentration 1 uM
[2] = 12 h, 10 µM, compound concentration 10 uM
[3] = 24 h, 1 µM, compound concentration 1 uM
[4] = 24 h, 10 µM, compound concentration 10 uM
[5] = 48 h, 1 µM, compound concentration 1 uM
[6] = 48 h, 10 µM, compound concentration 10 uM

## CC(/C=C1\SC(=S)N(CCCC(=O)Nc2ccc(C(=O)O)c(O)c2)C1=O)=C\c1ccccc1
U2OS; [1]
  Population Apoptotic (%): 94% and 100%
  Population Fragmented Nuclei (%): 26% and 12%
  Population Healthy Nuclei (%): 64% and 80%
  Population Hoechst High Intensity Objects (%): 3% and 4%
  Population Membrane Permeable-Phenotype (%): 4% and 3%
  Population Mitochondria Different-Phenotype (%): 1% and 2%
  Population Mitotic Cells (%): 5% and 0%
  Population Normal (%): 96% and 95%
  Population Pyknosed Nuclei (%): 8% and 7%
  Population Tubulin-Different-Phenotype (%): 3% and 0%
  Total Cell Count: 205 and 133
U2OS; [2]
  Population Apoptotic (%): 91% and 72%
  Population Fragmented Nuclei (%): 28% and 16%
  Population Healthy Nuclei (%): 61% and 72%
  Population Hoechst High Intensity Objects (%): 3% and 0%
  Population Membrane Permeable-Phenotype (%): 12% and 4%
  Population Mitochondria Different-Phenotype (%): 2% and 1%
  Population Normal (%): 96% and 100%
  Population Pyknosed Nuclei (%): 9% and 10%
  Population Tubulin-Different-Phenotype (%): 4% and 5%
  Total Cell Count: 241 and 101
U2OS; [3]
  Population Apoptotic (%): 83% and 94%
  Population Fragmented Nuclei (%): 25% and 9%
  Population Healthy Nuclei (%): 64% and 79%
  Population Hoechst High Intensity Objects (%): 3% and 1%
  Population Membrane Permeable-Phenotype (%): 4% and 10%
  Population Mitochondria Different-Phenotype (%): 1%
  Population Normal (%): 96% and 98%
  Population Pyknosed Nuclei (%): 10%
  Population Tubulin-Different-Phenotype (%): 1%
  Total Cell Count: 247 and 177
U2OS; [4]
  Population Apoptotic (%): 88% and 53%
  Population Fragmented Nuclei (%): 26% and 16%
  Population Healthy Nuclei (%): 64% and 72%
  Population Hoechst High Intensity Objects (%): 2% and 0%
  Population Membrane Permeable-Phenotype (%): 7%
  Population Mitochondria Different-Phenotype (%): 3% and 6%
  Population Normal (%): 97% and 100%
  Population Pyknosed Nuclei (%): 8% and 11%
  Population Tubulin-Different-Phenotype (%): 3% and 6%
  Total Cell Count: 298 and 111
U2OS; [5]
  Population Apoptotic (%): 93% and 78%
  Population Fragmented Nuclei (%): 16% and 11%
  Population Healthy Nuclei (%): 74% and 79%
  Population Hoechst High Intensity Objects (%): 2% and 3%
  Population Membrane Permeable-Phenotype (%): 5% and 4%
  Population Mitochondria Different-Phenotype (%): 1% and 3%
  Population Normal (%): 97% and 96%
  Population Pyknosed Nuclei (%): 8% and 9%
  Population Tubulin-Different-Phenotype (%): 1% and 2%
  Total Cell Count: 368 and 253
U2OS; [6]
  Population Apoptotic (%): 97% and 82%
  Population Fragmented Nuclei (%): 19% and 16%
  Population Healthy Nuclei (%): 68% and 73%
  Population Hoechst High Intensity Objects (%): 2% and 1%
  Population Membrane Permeable-Phenotype (%): 6% and 4%
  Population Mitochondria Different-Phenotype (%): 2% and 1%
  Population Normal (%): 97% and 98%
  Population Pyknosed Nuclei (%): 12% and 10%
  Population Tubulin-Different-Phenotype (%): 4% and 0%
  Total Cell Count: 396 and 170
Fibroblast; [1]
  Population Apoptotic (%): 50% and 33%
  Population Fragmented Nuclei (%): 14% and 19%
  Population Healthy Nuclei (%): 71% and 60%
  Population Hoechst High Intensity Objects (%): 2% and 3%
  Population Membrane Permeable-Phenotype (%): 0% and 13%
  Population Mitochondria Different-Phenotype (%): 2% and 9%
  Population Mitotic Cells (%): 50% and 66%
  Population Normal (%): 97% and 96%
  Population Pyknosed Nuclei (%): 13% and 19%
  Population Tubulin-Different-Phenotype (%): 28% and 54%
  Total Cell Count: 206 and 157
Fibroblast; [2]
  Population Apoptotic (%): 56% and 40%
  Population Fragmented Nuclei (%): 15% and 19%
  Population Healthy Nuclei (%): 70% and 48%
  Population Hoechst High Intensity Objects (%): 2% and 4%
  Population Membrane Permeable-Phenotype (%): 0% and 8%
  Population Mitochondria Different-Phenotype (%): 5%
  Population Mitotic Cells (%): 43% and 59%
  Population Normal (%): 97% and 95%
  Population Pyknosed Nuclei (%): 13% and 31%
  Population Tubulin-Different-Phenotype (%): 44% and 54%
  Total Cell Count: 123 and 122
Fibroblast; [3]
  Population Apoptotic (%): 54% and 33%
  Population Fragmented Nuclei (%): 17%
  Population Healthy Nuclei (%): 72% and 63%
  Population Hoechst High Intensity Objects (%): 1% and 2%
  Population Membrane Permeable-Phenotype (%): 2% and 5%
  Population Mitochondria Different-Phenotype (%): 4% and 12%
  Population Mitotic Cells (%): 45% and 66%
  Population Normal (%): 98% and 97%
  Population Pyknosed Nuclei (%): 10% and 19%
  Population Tubulin-Different-Phenotype (%): 25% and 44%
  Total Cell Count: 208 and 144
Fibroblast; [4]
  Population Apoptotic (%): 66% and 53%
  Population Fragmented Nuclei (%): 11% and 20%
  Population Healthy Nuclei (%): 81% and 53%
  Population Hoechst High Intensity Objects (%): 0% and 4%
  Population Membrane Permeable-Phenotype (%): 0% and 11%
  Population Mitochondria Different-Phenotype (%): 4%
  Population Mitotic Cells (%): 33% and 46%
  Population Normal (%): 99% and 95%
  Population Tubulin-Different-Phenotype (%): 25% and 70%
  Total Cell Count: 119 and 120
Fibroblast; [5]
  Population Apoptotic (%): 78% and 45%
  Population Fragmented Nuclei (%): 24% and 29%
  Population Healthy Nuclei (%): 66% and 56%
  Population Hoechst High Intensity Objects (%): 3% and 1%
  Population Membrane Permeable-Phenotype (%): 1% and 7%
  Population Mitochondria Different-Phenotype (%): 2% and 6%
  Population Mitotic Cells (%): 21% and 54%
  Population Normal (%): 96% and 98%
  Population Pyknosed Nuclei (%): 9% and 14%
  Population Tubulin-Different-Phenotype (%): 31% and 44%
  Total Cell Count: 216 and 159
Fibroblast; [6]
  Population Apoptotic (%): 46% and 59%
  Population Fragmented Nuclei (%): 18% and 34%
  Population Healthy Nuclei (%): 69% and 46%
  Population Hoechst High Intensity Objects (%): 0% and 3%
  Population Membrane Permeable-Phenotype (%): 0% and 5%
  Population Mitochondria Different-Phenotype (%): 1% and 5%
  Population Mitotic Cells (%): 53% and 40%
  Population Normal (%): 100% and 96%
  Population Pyknosed Nuclei (%): 12% and 19%
  Population Tubulin-Different-Phenotype (%): 33% and 58%
  Total Cell Count: 124 and 118
HEK-293T; [1]
  Population Apoptotic (%): 34% and 50%
  Population Fragmented Nuclei (%): 6%
  Population Healthy Nuclei (%): 81% and 84%
  Population Hoechst High Intensity Objects (%): 6%
  Population Membrane Permeable-Phenotype (%): 0%
  Population Mitochondria Different-Phenotype (%): 41% and 62%
  Population Mitotic Cells (%): 65% and 50%
  Population Normal (%): 93%
  Population Pyknosed Nuclei (%): 11% and 8%
  Population Tubulin-Different-Phenotype (%): 31% and 20%
  Total Cell Count: 422 and 389
HEK-293T; [2]
  Population Apoptotic (%): 43% and 51%
  Population Fragmented Nuclei (%): 5%
  Population Healthy Nuclei (%): 76% and 79%
  Population Hoechst High Intensity Objects (%): 7%
  Population Membrane Permeable-Phenotype (%): 0%
  Population Mitochondria Different-Phenotype (%): 45% and 49%
  Population Mitotic Cells (%): 56% and 48%
  Population Normal (%): 92%
  Population Pyknosed Nuclei (%): 18% and 15%
  Population Tubulin-Different-Phenotype (%): 35% and 26%
  Total Cell Count: 313 and 327
HEK-293T; [3]
  Population Apoptotic (%): 27% and 31%
  Population Fragmented Nuclei (%): 9% and 7%
  Population Healthy Nuclei (%): 79% and 83%
  Population Hoechst High Intensity Objects (%): 4% and 7%
  Population Membrane Permeable-Phenotype (%): 0%
  Population Mitochondria Different-Phenotype (%): 28% and 52%
  Population Mitotic Cells (%): 72% and 68%
  Population Normal (%): 95% and 92%
  Population Pyknosed Nuclei (%): 10% and 8%
  Population Tubulin-Different-Phenotype (%): 26% and 21%
  Total Cell Count: 604 and 491
HEK-293T; [4]
  Population Apoptotic (%): 33% and 39%
  Population Fragmented Nuclei (%): 8%
  Population Healthy Nuclei (%): 75% and 79%
  Population Hoechst High Intensity Objects (%): 5% and 6%
  Population Membrane Permeable-Phenotype (%): 0%
  Population Mitochondria Different-Phenotype (%): 34% and 40%
  Population Mitotic Cells (%): 66% and 60%
  Population Normal (%): 94% and 93%
  Population Pyknosed Nuclei (%): 16% and 12%
  Population Tubulin-Different-Phenotype (%): 31% and 20%
  Total Cell Count: 369 and 422
HEK-293T; [5]
  Population Apoptotic (%): 23% and 19%
  Population Fragmented Nuclei (%): 13% and 14%
  Population Healthy Nuclei (%): 79%
  Population Hoechst High Intensity Objects (%): 2% and 5%
  Population Membrane Permeable-Phenotype (%): 1% and 0%
  Population Mitochondria Different-Phenotype (%): 16% and 26%
  Population Mitotic Cells (%): 76% and 80%
  Population Normal (%): 97% and 94%
  Population Pyknosed Nuclei (%): 7% and 6%
  Population Tubulin-Different-Phenotype (%): 14% and 13%
  Total Cell Count: 998 and 673
HEK-293T; [6]
  Population Apoptotic (%): 24% and 39%
  Population Fragmented Nuclei (%): 9% and 11%
  Population Healthy Nuclei (%): 79% and 82%
  Population Hoechst High Intensity Objects (%): 3% and 5%
  Population Membrane Permeable-Phenotype (%): 2%
  Population Mitochondria Different-Phenotype (%): 25% and 23%
  Population Mitotic Cells (%): 75% and 60%
  Population Normal (%): 96% and 94%
  Population Pyknosed Nuclei (%): 10% and 6%
  Population Tubulin-Different-Phenotype (%): 22% and 24%
  Total Cell Count: 479 and 555
